Values after ≈ are worked out from the molar mass of the structure shown.
Tests used:
[1] = Oral bioavailability in cynomolgus monkey at 5 mg/kg; assay type: ADME, organism-based, Macaca fascicularis; conditions: in vivo
Method in brief: (§1)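 Single IV (about 1 mg/kg) and oral (about 5 mg/kg) doses in rat, cynomolgus monkey and dog; CL, t1/2, Vss, Cmax, tmax, AUC and oral bioavailability F derived from plasma concentration-time data.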

[2] = Permeability across apical to basolateral side in human Caco2 cells at 3 uM; assay type: ADME, cell-based; conditions: Caco-2, read-out: permeability
Method in brief: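 Caco-2 monolayer permeability at 3 µM, apical-to-basolateral and basolateral-to-apical, reported in nm/sec.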

[3] = Ssolubility of the compound at pH 7.3; assay type: physicochemical; conditions: buffer
[4] = Ssolubility of the compound at pH 6.1; assay type: physicochemical; conditions: buffer
[5] = Tmax in Sprague-Dawley rat at 4.4 mg/kg, po; assay type: ADME, organism-based; conditions: in vivo
[6] = molecular target: Human immunodeficiency virus type 1 integrase (Human immunodeficiency virus 1, UniProt Q7ZJM1); experiment: Inhibition of HIV1 integrase strand transfer activity
Chain of Human immunodeficiency virus type 1 integrase (Q7ZJM1 whole entry): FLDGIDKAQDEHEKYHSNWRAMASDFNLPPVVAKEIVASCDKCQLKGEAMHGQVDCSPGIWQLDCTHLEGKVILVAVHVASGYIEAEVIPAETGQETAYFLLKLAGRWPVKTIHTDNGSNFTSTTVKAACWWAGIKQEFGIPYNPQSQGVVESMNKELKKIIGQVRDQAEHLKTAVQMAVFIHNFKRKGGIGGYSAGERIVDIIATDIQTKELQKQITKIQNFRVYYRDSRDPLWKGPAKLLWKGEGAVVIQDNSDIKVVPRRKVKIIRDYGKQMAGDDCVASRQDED

HepG2 = experiment: Cytotoxicity against human HepG2 cells; assay type: cell-based
[7] = molecular target: T1, Nuclear receptor subfamily 1 group I member 2 (Homo sapiens, UniProt O75469); experiment: Transactivation of human PXR; assay type: ADME
T1 sequence (O75469 whole entry): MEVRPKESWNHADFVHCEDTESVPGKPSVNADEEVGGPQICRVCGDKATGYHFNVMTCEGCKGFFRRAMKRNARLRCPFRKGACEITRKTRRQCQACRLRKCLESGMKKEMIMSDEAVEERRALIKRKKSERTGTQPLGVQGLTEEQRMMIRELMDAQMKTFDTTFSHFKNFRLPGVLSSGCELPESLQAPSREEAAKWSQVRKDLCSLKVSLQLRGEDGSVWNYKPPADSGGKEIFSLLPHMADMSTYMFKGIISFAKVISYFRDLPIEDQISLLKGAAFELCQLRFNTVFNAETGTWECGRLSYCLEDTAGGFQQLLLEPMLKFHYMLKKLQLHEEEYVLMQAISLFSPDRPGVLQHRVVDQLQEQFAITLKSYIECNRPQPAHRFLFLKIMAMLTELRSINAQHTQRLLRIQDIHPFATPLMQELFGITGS
Method in brief: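 Human PXR transactivation assay, with potency reported as EC20A and EC60A values.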

[8] = Clearance in Beagle dog at 1 mg/kg, iv; assay type: ADME, organism-based, Canis lupus familiaris; conditions: in vivo; method in brief: as §1
Salmonella typhimurium [9] = experiment: Genotoxicity in Salmonella typhimurium TA98 at =<5000 ug/plate in presence of metabolic activators by Ames test; assay type: toxicity, organism-based; conditions: salmonella enterica subsp. enterica serovar typhimurium
Method in brief: (§2)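 Bacterial reverse mutation (Ames) test, Salmonella typhimurium TA98 and TA100, up to 5000 µg/plate, with and without metabolic activation.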

Cytochrome P450 3A4 = Cytochrome P450 3A4 (Homo sapiens, UniProt P08684); experiment: Inhibition of human CYP3A4; assay type: ADME
Chain of Cytochrome P450 3A4 (P08684 whole entry): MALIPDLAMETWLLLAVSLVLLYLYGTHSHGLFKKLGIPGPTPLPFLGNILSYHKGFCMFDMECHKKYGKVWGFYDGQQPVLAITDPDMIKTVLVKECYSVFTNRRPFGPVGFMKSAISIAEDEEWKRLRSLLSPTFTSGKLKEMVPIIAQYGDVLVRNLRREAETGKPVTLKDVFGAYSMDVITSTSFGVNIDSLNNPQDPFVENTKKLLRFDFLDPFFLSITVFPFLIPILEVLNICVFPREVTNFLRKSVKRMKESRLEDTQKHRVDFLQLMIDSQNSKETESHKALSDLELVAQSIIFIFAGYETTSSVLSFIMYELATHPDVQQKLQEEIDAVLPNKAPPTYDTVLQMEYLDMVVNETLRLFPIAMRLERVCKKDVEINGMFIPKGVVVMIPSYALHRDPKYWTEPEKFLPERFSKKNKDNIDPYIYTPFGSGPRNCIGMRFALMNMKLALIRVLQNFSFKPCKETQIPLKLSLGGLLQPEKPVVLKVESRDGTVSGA

Homo sapiens = experiment: Toxicity in normal healthy human assessed as occurence of adverse events at 200 to 1200 mg, po, administered as single dose; assay type: organism-based; conditions: in vivo
Method in brief: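 Human subjects received single oral doses of 200, 600, 800 or 1200 mg and were monitored for clinically significant adverse events.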

Cytochrome P450 2C9 = Cytochrome P450 2C9 (Homo sapiens, UniProt P11712); experiment: Inhibition of human CYP2C9; assay type: ADME
Chain of Cytochrome P450 2C9 (P11712 whole entry): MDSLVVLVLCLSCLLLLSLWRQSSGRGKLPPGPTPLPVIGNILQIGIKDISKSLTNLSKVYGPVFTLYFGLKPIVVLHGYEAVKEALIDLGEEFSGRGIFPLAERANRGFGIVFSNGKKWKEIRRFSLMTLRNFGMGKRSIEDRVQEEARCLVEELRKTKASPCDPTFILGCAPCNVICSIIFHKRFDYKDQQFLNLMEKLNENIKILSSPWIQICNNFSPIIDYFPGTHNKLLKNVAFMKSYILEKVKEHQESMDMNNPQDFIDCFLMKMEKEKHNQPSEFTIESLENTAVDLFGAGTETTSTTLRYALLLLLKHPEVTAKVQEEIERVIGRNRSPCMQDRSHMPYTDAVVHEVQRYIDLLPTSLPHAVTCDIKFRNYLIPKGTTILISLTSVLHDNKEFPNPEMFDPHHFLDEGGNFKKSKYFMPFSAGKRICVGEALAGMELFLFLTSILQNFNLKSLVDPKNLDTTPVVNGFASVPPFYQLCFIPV

[10] = Solubility of the compound at pH 8.5; assay type: physicochemical; conditions: buffer
[11] = Tmax in cynomolgus monkey at 5 mg/kg, po; assay type: ADME, organism-based, Macaca fascicularis; conditions: in vivo
[12] = Protein binding in rat plasma; assay type: ADME, cell-free; conditions: read-out: PPB (converted)
[13] = Ssolubility of the compound at pH 2.3; assay type: physicochemical; conditions: buffer
[14] = Drug metabolism in cynomolgus monkey liver microsomes assessed as CYP-mediated metabolism by measuring compound half life; assay type: ADME, Macaca fascicularis
Method in brief: (§3)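 Microsomal stability with NADPH (CYP-dependent) in rat, cynomolgus, dog and human microsomes; half-life in min.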

[15] = Drug metabolism in human microsomes assessed as CYP-mediated metabolism by measuring compound half life; assay type: ADME; method in brief: as §3
[16] = Clearance in Sprague-Dawley rat at 0.87 mg/kg, iv; assay type: ADME, organism-based; conditions: in vivo; method in brief: as §1
Salmonella typhimurium [17] = experiment: Genotoxicity in Salmonella typhimurium TA100 at =<5000 ug/plate in absence of metabolic activators by Ames test; assay type: toxicity, organism-based; conditions: salmonella enterica subsp. enterica serovar typhimurium; method in brief: as §2
[18] = Cmax in cynomolgus monkey at 5 mg/kg, po; assay type: ADME, organism-based, Macaca fascicularis; set-up: dose 5 mg/kg, route oral; conditions: in vivo; method in brief: as §1
Salmonella typhimurium [19] = experiment: Genotoxicity in Salmonella typhimurium TA98 at =<5000 ug/plate in absence of metabolic activators by Ames test; assay type: toxicity, organism-based; conditions: salmonella enterica subsp. enterica serovar typhimurium; method in brief: as §2
[20] = Dissociation constant, pKa of the compound; assay type: physicochemical
[21] = Drug metabolism in rat liver microsomes assessed as CYP-mediated metabolism by measuring compound half life; assay type: ADME; method in brief: as §3
[22] = AUC in cynomolgus monkey at 5 mg/kg, po; assay type: ADME, organism-based, Macaca fascicularis; conditions: in vivo; method in brief: as §1
Salmonella typhimurium [23] = experiment: Genotoxicity in Salmonella typhimurium TA100 at =<5000 ug/plate in presence of metabolic activators by Ames test; assay type: toxicity, organism-based; conditions: salmonella enterica subsp. enterica serovar typhimurium; method in brief: as §2
[24] = Protein binding in cynomolgus monkey plasma; assay type: ADME, cell-free, Macaca fascicularis; conditions: read-out: PPB (converted)

bioavailability [1]: 56%
Papp A→B at 3 µM [2]: 33.4 ×10⁻⁶ cm/s
solubility [3]: 63 µg/mL (≈ 181 µM)
solubility [4]: 21 µg/mL (≈ 60.5 µM)
Tmax [5]: 15 min
IC50 [6]: 3 nM
EC50 [7]: > 50 µM
EC20 ([7]; human): > 50 µM
EC60 ([7]; human): > 50 µM
clearance [8]: 2 mL/min/kg
IC50 (Cytochrome P450 3A4): > 40 µM
IC50 (Cytochrome P450 2C9): > 40 µM
solubility [10]: 234 µg/mL (≈ 674 µM)
Tmax [11]: 15 min
fraction unbound [12]: 0.063
solubility [13]: 9 µg/mL (≈ 25.9 µM)
half-life [14]: 96 min
half-life [15]: 110 min
clearance [16]: 9.7 mL/min/kg
Cmax [18]: 6.12 µM
pKa [20]: 6.6
half-life [21]: > 120 min
AUC [22]: 19.2 µM·h
fraction unbound [24]: 0.041
Compound: CC1(C)OCCn2c1nc(C(=O)NCc1ccc(F)cc1)c(O)c2=O
IC50 (HepG2): ≥ 45 µM
Activity (Salmonella typhimurium [9]): Non-Toxic
Activity (Homo sapiens): Non-Toxic
Activity (Salmonella typhimurium [17]): Non-Toxic
Activity (Salmonella typhimurium [19]): Non-Toxic
Activity (Salmonella typhimurium [23]): Non-Toxic

Reference: ChEMBL document CHEMBL4118197, “The discovery and preclinical evaluation of BMS-707035, a potent HIV-1 integrase strand transfer inhibitor” (Bioorg Med Chem Lett, 2018)
